# Assay results from ChEMBL document CHEMBL4513216, “Probing the Open Global Health Chemical Diversity Library for Multistage-Active Starting Points for Next-Generation Antimalarials” (ACS Infect Dis, 2020).
# Experiment: Toxicity liver stage against HepG2, at 10uM
# Format: cell-based
# Parameters: test concentration 10 uM, cell line HepG2-A16-CD81EGFP
# Conditions: human, HepG2-A16-CD81EGFP cells; read-out: INHIBITION
# Outline: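 Uninfected HepG2-A16-CD81EGFP cells, 3 × 10^3 per well, 1536-well, plated on prespotted compound at 10 μM final, parasite-free screening media added to match infected plates; puromycin 10 μM positive, DMSO 0.5% negative; run in parallel with 48 h PbLuc assay at 37 °C, 5% CO2; viability by CellTiter-Glo luminescence, normalized to controls.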
structure (smiles),measurement,value
CCOC(=O)c1nc(CC(=O)Nc2ccccc2)no1,cytotoxicity at 10 µM,6.96%
COCCn1cc(C(=O)Nc2nc3c(s2)CCC3)c2ccccc21,cytotoxicity at 10 µM,77.9%
CC(C)c1sc(Br)nc1C(=O)NCc1ccncc1,cytotoxicity at 10 µM,1.18%
COCCCN1CC2(CCCCN2C(=O)C2CCCCC2)CC1=O (centres undefined),cytotoxicity at 10 µM,12.2%
c1cnc(N2CC[C@@H]3[C@@H]2CCN3Cc2cccs2)nc1,cytotoxicity at 10 µM,3.91%
CNC(=O)N1CCC2(CC1)C(=O)N(C)c1c(F)cccc12,cytotoxicity at 10 µM,-5.86%
CCN1C(=O)CC[C@@H]2[C@H]1CCN2C(=O)Cc1cccc(OC)c1,cytotoxicity at 10 µM,0.657%
COCC(=O)N1CCC(c2nc3ccc(N4CCOCC4)cn3n2)CC1,cytotoxicity at 10 µM,12%
CS(=O)(=O)N1C[C@@H]2COC[C@H](C(=O)Nc3cnccn3)[C@@H]2C1,cytotoxicity at 10 µM,14.6%
Cc1cccc(C)c1Nc1noc2c1CN(C(=O)c1ccnn1C)CC2,cytotoxicity at 10 µM,7.3%
Cc1ccnc(C2(C)CCCN2S(=O)(=O)c2ccccc2)n1 (centres undefined),cytotoxicity at 10 µM,0.435%
Cn1cc(C2=NOC(C(=O)NC3(c4ccccc4F)CCCC3)C2)cn1 (centres undefined),cytotoxicity at 10 µM,-0.269%
CN1CCCC(c2cccc(-c3cccc(C(F)(F)F)c3)n2)C1 (centres undefined),cytotoxicity at 10 µM,-6.47%
Nc1cc(CCC2CN(Cc3cccc(C(=O)O)c3)CCO2)ccn1 (centres undefined),cytotoxicity at 10 µM,-1.17%
Cc1ccc(F)c(S(=O)(=O)N2CCCC2c2ccncc2)c1 (centres undefined),cytotoxicity at 10 µM,10.6%
CCN(CC1CC1)C(=O)NCc1nnc2n1CCC2,cytotoxicity at 10 µM,-13.2%
Cc1ccc2c(c1)N(C(=O)c1c[nH]c(C)cc1=O)CC(C)O2 (centres undefined),cytotoxicity at 10 µM,23.6%
CCC(=O)Nc1ccc(N2CCC(OC)CC2)c(C(F)(F)F)c1,cytotoxicity at 10 µM,5.72%
Cc1cc(NC(=O)c2ccc(N3CCOCC3)cc2)[nH]n1,cytotoxicity at 10 µM,-28.5%
Cc1ccc(OCC(=O)Nc2cc(C(=O)O)cc(S(C)(=O)=O)c2)cc1C,cytotoxicity at 10 µM,-4.95%
Cc1ccc(C(=O)NCCS(=O)(=O)Cc2ccccc2)c(=O)[nH]1,cytotoxicity at 10 µM,-5.96%
Cc1ccc(C)c(CS(=O)(=O)Cc2ccn(C)c(=O)c2)c1,cytotoxicity at 10 µM,13.8%
Cc1ccc(CNCc2cc(Br)c3c(c2)OCO3)cc1,cytotoxicity at 10 µM,5.35%
O=C(CN1CCCC(c2ncc[nH]2)C1)NCCCN1CCCCCC1=O (centres undefined),cytotoxicity at 10 µM,6.66%
CCOCCN1CCN(c2ccc(C#N)cn2)CC1,cytotoxicity at 10 µM,-4.21%
Cc1nc(NCc2nncn2C2CC2)c2c(CC(C)C)csc2n1,cytotoxicity at 10 µM,-5.57%
O=C(Nc1cccc(F)c1)NC1CCN(Cc2ccncc2)CC1,cytotoxicity at 10 µM,-9.01%
Cc1nnc2n1CCN(CC(=O)NC(C)c1ccc3ccccc3c1)C2 (centres undefined),cytotoxicity at 10 µM,-7.91%
CC(C)Cc1noc(CNc2cccc(-c3nnnn3C)c2)n1,cytotoxicity at 10 µM,4.6%
O=C(NCC1CCN(CCc2ccccc2)C1)c1c(F)cccc1F (centres undefined),cytotoxicity at 10 µM,16.6%
COc1cc(NC(=O)NCCO)ccc1N1CCOC1=O,cytotoxicity at 10 µM,-0.803%
CNC(=O)CC1CCN(C(=O)NCc2cn3c(C)cccc3n2)CC1,cytotoxicity at 10 µM,3.88%
Cc1cccc(NC(=O)[C@@H]2CCCN2Cc2cnc3ccccn23)n1,cytotoxicity at 10 µM,-7.22%
Cc1ccc(S(=O)(=O)N2CCC(N3CCCCC3)CC2)cc1C,cytotoxicity at 10 µM,8.95%
Cn1cc(CNC(=O)NCCOc2ccc(F)c(F)c2)cn1,cytotoxicity at 10 µM,2.13%
CC(C)(C)NC(=O)NC(=O)COc1nc(C(C)(C)C)no1,cytotoxicity at 10 µM,-1.62%
CCc1nc(C)c(C(=O)N2CCCC(c3noc(C)n3)C2)s1 (centres undefined),cytotoxicity at 10 µM,5.82%
CC(C)NC(=O)Nc1cccc2c1CCN(S(C)(=O)=O)C2,cytotoxicity at 10 µM,-8.59%
O=C(NCCCNC(=O)c1cccc(O)c1)Nc1ccc(Cl)cc1,cytotoxicity at 10 µM,-3.79%
Cc1noc(CCCC(=O)N2CCCCC2c2nccs2)n1 (centres undefined),cytotoxicity at 10 µM,-87.5%
CC(=O)N1CCC(CCNC(C)c2cc(C)cc(C)c2)CC1 (centres undefined),cytotoxicity at 10 µM,-9.8%
O=C(c1ccc2nncn2c1)N1CCSC2(CCCCC2)C1,cytotoxicity at 10 µM,-5.32%
Cc1cc(CN(CCO)c2ccccc2)on1,cytotoxicity at 10 µM,-14.7%
CCn1c(CN(C)Cc2csc(C)n2)nc2cc(F)ccc21,cytotoxicity at 10 µM,-47%
O=C(CCc1cscn1)N1CCC(C(=O)O)(c2ccccc2)CC1,cytotoxicity at 10 µM,-5.36%
CNC(=O)CN(C)C(=O)c1cc2ccccc2cc1OC,cytotoxicity at 10 µM,17.1%
COCCN(Cc1cccc(O)c1)CC1CC1,cytotoxicity at 10 µM,12.7%
CC(NCCCc1cnn(C)c1)c1ccc(Br)s1 (centres undefined),cytotoxicity at 10 µM,9.59%
Cc1ccc(CNCc2nnc3n2CC(C(F)(F)F)CC3)cc1 (centres undefined),cytotoxicity at 10 µM,6.84%
CCOCC(=O)NC1(c2cccc(Br)c2)CC1,cytotoxicity at 10 µM,-11.3%
CO[C@H]1CCN(C(=O)Cc2ccc(F)cc2)[C@H]1Cc1ccncc1,cytotoxicity at 10 µM,5.55%
CS(=O)(=O)N1CCC2(CC1)CC(NCc1ccccn1)c1ccccc12 (centres undefined),cytotoxicity at 10 µM,-109%
CC1=N[C@@]2(CC[C@@H]3CN(S(C)(=O)=O)C[C@@H]32)C(=O)N1CC(C)C,cytotoxicity at 10 µM,-71.3%
COC[C@@H]1CC[C@H]2[C@H](CCN2S(=O)(=O)c2ccc(OC)cc2)O1,cytotoxicity at 10 µM,0.796%
Nc1ncc(-c2ccc(NC(=O)[C@@H]3CCCCN3)cc2)cn1,cytotoxicity at 10 µM,-4.44%
O=C(Cc1cn2ccsc2n1)N1CCOCC(O)(CN2CCCC2)C1 (centres undefined),cytotoxicity at 10 µM,-3.36%
Fc1ccccc1CC1CCN(Cc2ccccn2)CC1,cytotoxicity at 10 µM,2.25%
CN(CCN1CCCC1)c1nccc(N2CCN[C@H]3CS(=O)(=O)C[C@H]32)n1,cytotoxicity at 10 µM,-8.93%
Cc1ccc(-c2nnc(CN3CCCC(O)(CO)CC3)o2)n1C (centres undefined),cytotoxicity at 10 µM,-2.4%
CCCOc1ccc(Cl)cc1CNc1ncnc2oc(C)nc12,cytotoxicity at 10 µM,9.98%
Cc1cccc(OC2CN(C(=O)c3cnn(C)c3)C2)c1,cytotoxicity at 10 µM,-2.92%
CN1CCCCCC1C(=O)N1CCCN(c2ccccc2)CC1 (centres undefined),cytotoxicity at 10 µM,-6.56%
C[C@@H]1CN(S(=O)(=O)c2ccc(F)cc2F)C[C@]1(C)O,cytotoxicity at 10 µM,-3.36%
CC(C)CC(C)NC1CCN(c2ccc(-c3cscn3)cc2)CC1 (centres undefined),cytotoxicity at 10 µM,-50.6%
CCCOC(=O)NCCC1CN(c2cnn(C)c(=O)c2)CCO1 (centres undefined),cytotoxicity at 10 µM,5.31%
COc1nc2ccn(CCc3scnc3C)c(=O)c2cc1C#N,cytotoxicity at 10 µM,12.8%
O=C(CN1CCNC1=O)N1CCc2nnc(-c3ccccc3)n2CC1,cytotoxicity at 10 µM,-46.1%
CN1CCN(C)C2(CCN(Cc3ccc(C4CCCO4)s3)CC2)C1 (centres undefined),cytotoxicity at 10 µM,-11.7%
Nc1ccnc(N2CCC(Cc3ccccc3Cl)(C(=O)O)CC2)n1,cytotoxicity at 10 µM,2.8%
O=C(c1ccco1)N1CCc2ncnc(NCc3ccccn3)c2CC1,cytotoxicity at 10 µM,5.61%
COCCN(Cc1cnn(C)c1)c1nc2c(s1)c(C)nn2C,cytotoxicity at 10 µM,-42.4%
O=C1CC[C@@H](C(=O)N2CCC(Cn3cc(C4CCCCC4)nn3)CC2)N1,cytotoxicity at 10 µM,8.02%
Cc1cc(C(F)(F)F)nc(CCNC(C)Cn2nc(C)cc2C)n1 (centres undefined),cytotoxicity at 10 µM,8.19%
O=C(Nc1ccc2c(c1)OCO2)N1CCCC1c1ccco1 (centres undefined),cytotoxicity at 10 µM,-2.11%
Cc1cc(CN2CCc3nc(C)n(C)c(=O)c3CC2)[nH]n1,cytotoxicity at 10 µM,-7.92%
CCCn1cnnc1CNCc1c[nH]nc1-c1ccc(F)cc1,cytotoxicity at 10 µM,2.69%
Cc1ccnc(CC(C)N(C)c2cc(CCN)nc(C)n2)c1 (centres undefined),cytotoxicity at 10 µM,-48%
CN1CC2(CCCN(c3nc(N)nc4c3CCCC4)C2)OC1=O (centres undefined),cytotoxicity at 10 µM,-0.519%
Clc1ccc2cccnc2c1CN1CCCCC1Cn1cncn1 (centres undefined),cytotoxicity at 10 µM,7.63%
Cc1nccn1C1CCCN(C(=O)c2ccc3c(c2)nc(C)n3C)C1 (centres undefined),cytotoxicity at 10 µM,-9.75%
CC(C)c1noc(CN2CCN(C(=O)c3cccnc3O)CC2)n1,cytotoxicity at 10 µM,-9.86%
Cc1nccn1CC1CCCN1S(=O)(=O)Cc1cccc(C#N)c1 (centres undefined),cytotoxicity at 10 µM,-20.7%
CC(C)c1ncc2c(n1)CN(Cc1noc(-c3ccccc3)n1)CC2,cytotoxicity at 10 µM,-0.414%
CC(C)c1nnc2n1CCN(C(=O)c1cccc(S(C)(=O)=O)c1)C2,cytotoxicity at 10 µM,-28.4%
Cc1ccc(-c2cnn(CC(=O)NC(C)C)c2)cc1,cytotoxicity at 10 µM,0.724%
N#Cc1cccc(NS(=O)(=O)c2ccc(C(=O)O)cc2F)c1,cytotoxicity at 10 µM,-3.67%
O=C(CCNc1ncccn1)N1CCN(c2nccs2)CC1,cytotoxicity at 10 µM,-11.6%
C1CCCN(CC2CCCN(Cc3noc(C4CC4)n3)C2)CC1 (centres undefined),cytotoxicity at 10 µM,-12.7%
Cc1nn(C)c(C)c1C1CCCN1C(=O)c1ccc(CN(C)C)cc1 (centres undefined),cytotoxicity at 10 µM,-7.79%
CCN1CCC(CNC(=O)NCc2cc(-c3ccc(C)cc3)no2)C1 (centres undefined),cytotoxicity at 10 µM,-12.3%
O=C(NCCC(=O)N1CCCC1)c1nn(-c2ccccc2F)cc1O,cytotoxicity at 10 µM,-13.9%
O=C(O)c1cc(S(=O)(=O)Nc2ccc(Cl)cc2)cc2c1OCCO2,cytotoxicity at 10 µM,2.33%
Cc1ccc(CNC(=O)NCCCn2nc3ccccn3c2=O)s1,cytotoxicity at 10 µM,-2.09%
CN(Cc1ccnc2ccccc12)C1CCS(=O)(=O)C1 (centres undefined),cytotoxicity at 10 µM,4.36%
Fc1ccc(Cc2cnc(C3CCCN3)cn2)cc1 (centres undefined),cytotoxicity at 10 µM,-9.77%
O=C(NC1CC1)N1CCc2ccc(=O)n(Cc3cccnc3)c2CC1,cytotoxicity at 10 µM,0.995%
CN1Cc2c(C(=O)Nc3cccnc3)ncn2-c2ccccc2S1(=O)=O,cytotoxicity at 10 µM,-4%
O=C(c1ncccn1)N1C[C@H]2CCC[C@@]2(COCc2cccnc2)C1,cytotoxicity at 10 µM,1.83%
Cc1cnc(N2CCO[C@@H]3CC(COCc4cccnc4)C[C@H]32)nc1 (some centres undefined),cytotoxicity at 10 µM,3.93%
c1coc(CN2CCCn3c(nnc3Cn3cccc3)C2)c1,cytotoxicity at 10 µM,-0.314%
O=C(c1cccs1)N1CC[C@@H]2CN(C3CCOCC3)CCO[C@@H]2C1,cytotoxicity at 10 µM,-110%
COc1cccc(-c2noc(C3CCN(Cc4ccccc4C)C3)n2)c1 (centres undefined),cytotoxicity at 10 µM,-6.88%
CO[C@@H]1CCN(Cc2ccoc2)[C@@H]2CN(Cc3ccco3)C[C@@H]21,cytotoxicity at 10 µM,8.1%
CC(C)CN1CCN(C)C2(CCN(c3nccs3)CC2)C1=O,cytotoxicity at 10 µM,-5.4%
Cc1ccc(CN2CCc3ncc(CNC(=O)C4CCC4)n3CC2)o1,cytotoxicity at 10 µM,8.71%
O=C(c1ccc[nH]1)N1CCCn2c(CNC3CCC3)nnc2C1,cytotoxicity at 10 µM,-105%
Cc1cccc(CN2CC3(CCN(Cc4ccoc4)CC3)OCC2=O)n1,cytotoxicity at 10 µM,-3.18%
Cc1[nH]nc(CCC(=O)N2C[C@@H]3CC[C@H]2CN(C(=O)N(C)C)C3)c1C,cytotoxicity at 10 µM,3.8%
CCNc1nc2cn(-c3ccc(OC(F)(F)F)cc3)c(=O)c-2c[nH]1,cytotoxicity at 10 µM,11.8%
